Source: article PMC9535927 (The Biochemical journal, 2020)
Like-named read-outs stand apart in the source and are kept apart here.

Tests used:
rASCT2 = target: T1, rASCT2 (Rattus norvegicus, UniProt D3ZJ25); experiment: Glutamine uptake fluorescence assay; type: cell-based
T1 sequence (D3ZJ25 1-555): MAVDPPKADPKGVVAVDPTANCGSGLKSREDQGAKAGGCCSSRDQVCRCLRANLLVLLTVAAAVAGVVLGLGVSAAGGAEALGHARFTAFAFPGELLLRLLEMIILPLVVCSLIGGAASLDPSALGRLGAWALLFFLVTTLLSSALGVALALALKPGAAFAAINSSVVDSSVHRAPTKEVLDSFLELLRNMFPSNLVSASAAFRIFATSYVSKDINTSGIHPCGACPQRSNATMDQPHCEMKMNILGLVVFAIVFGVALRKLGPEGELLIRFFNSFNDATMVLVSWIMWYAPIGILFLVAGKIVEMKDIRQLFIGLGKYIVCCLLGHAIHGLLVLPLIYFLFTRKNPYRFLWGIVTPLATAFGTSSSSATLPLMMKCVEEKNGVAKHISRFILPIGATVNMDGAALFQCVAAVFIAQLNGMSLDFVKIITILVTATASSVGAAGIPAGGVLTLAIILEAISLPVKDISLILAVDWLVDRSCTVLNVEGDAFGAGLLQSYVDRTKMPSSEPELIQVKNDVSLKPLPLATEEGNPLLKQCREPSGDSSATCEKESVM

ASCT2 [1] = type: cell-based, rat/human
[2] = Proton ionisation constants; type: physicochemical; settings: pH 7.4
[3] = cited from earlier work
ASCT2 [4] = target: T2, ASCT2 (Homo sapiens, UniProt Q15758); experiment: Radiotracer flux: 14C BMAA uptake in ASCT2-transfected MDCK-II cell monolayers; type: cell-based
T2 sequence (Q15758 1-541): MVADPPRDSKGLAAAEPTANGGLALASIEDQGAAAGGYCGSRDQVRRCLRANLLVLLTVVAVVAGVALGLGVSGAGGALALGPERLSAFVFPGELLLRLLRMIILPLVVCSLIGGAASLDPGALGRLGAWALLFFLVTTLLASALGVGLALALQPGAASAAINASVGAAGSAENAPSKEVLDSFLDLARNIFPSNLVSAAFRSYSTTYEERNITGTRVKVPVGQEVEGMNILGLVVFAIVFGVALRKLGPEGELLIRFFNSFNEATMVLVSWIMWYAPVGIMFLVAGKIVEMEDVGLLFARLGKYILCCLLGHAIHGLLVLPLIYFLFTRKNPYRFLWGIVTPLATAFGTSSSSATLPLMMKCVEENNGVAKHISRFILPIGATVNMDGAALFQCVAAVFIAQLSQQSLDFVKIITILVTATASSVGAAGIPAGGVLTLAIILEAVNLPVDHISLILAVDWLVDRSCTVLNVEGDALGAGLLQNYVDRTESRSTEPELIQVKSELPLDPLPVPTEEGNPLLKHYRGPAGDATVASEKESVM
How it was run: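 ASCT2-transfected MDCK-II cells grown as monolayers on transwell membranes, assayed 48 h after transfection. After washing, 2 mM 14C BMAA was applied apically for 5 min. Apical and basolateral solutions were then aspirated and both sides washed. Cells were extracted in acetonitrile:water (50:50) and the extract counted by liquid scintillation. Uptake is given as pmol/min/cm2 and compared with non-ASCT2-expressing control cells.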

ASCT2 [5] = settings: read-out: Ki (competes with alanine for the substrate binding site); cited from earlier work
[6] = 2 mM, pH 7.40, intracellular SCN-
[7] = 4 mM (D-2,3-DAP: up to 4 mM), pH 7.40

In the case of `N[C@@H](COCc1ccccc1)C(=O)O` [benzylserine], the “decrease in fluorescence emission in the Venus range (glutamine uptake)” value (from here on “decrease in fluorescence emission”) (rASCT2; 500 μM glutamine plus 5 mM test compound) is reported as 2.70 ± 1.25%.

For `NC(=O)CC[C@H](N)C(=O)O` [glutamine], the “decrease in fluorescence emission” value (rASCT2; 500 μM glutamine applied externally alone) was 11.2 ± 0.89%.

For `NC[C@H](N)C(=O)O` [L-DAP, L-2,3-diaminopropionic acid], the “direction of evoked current at low pH” value (ASCT2 [1]; 2 mM, extracellular pH below 6.50, V = 0 mV) was “outwardly directed”, the “current elicited on application to ASCT2-expressing cells” value (from here on “current elicited on application”) (ASCT2 [1]; [6]) was “elicited an inwardly-directed current” and the “apparent valence from slope of log(Km) vs. voltage” value (ASCT2 [1]; extracellular 140 mM NaCl, intracellular 130 mM NaSCN, pH 7.4) was 0.21 ± 0.04. For the same molecule, the “decrease in fluorescence emission” value (rASCT2; 500 μM glutamine plus 2 mM test compound) was 1.00 ± 1.14%, the “protonation of the α-amino group” value [2] was 20% and the “pKa of the α-amino group” value [3] was 6.7.

For `NC[C@@H](N)C(=O)O` [D-2,3-DAP], the “current elicited on application” value (ASCT2 [1]; [7]) was “did not produce any current”.

For `CNC[C@H](N)C(=O)O` [BMAA, β-N-Methylamino-L-Alanine], the “inward current relative to the maximum anion current induced by L-alanine” value (ASCT2 [1]; pH 7.40, V = 0 mV) was “less than 20%”, the “uptake of 14C BMAA” value (ASCT2 [4]; 2 mM, control cells (non-ASCT2 expressing)) was 163 ± 36 pmol/min/cm^2 and the “transport rate by ASCT2, fold lower than L-glutamine” value (ASCT2 [4]; if transported at all, inferred from sensitivity of uptake assay) was “at least 10 fold”.

In the case of `O=C(O)[C@@H]1C[C@@H](Cc2ccc(-c3ccccc3)cc2)CN1` [BPP, (R)-γ-(4-biphenylmethyl)-L-proline], the Ki (ASCT2 [5]) is given as 3 µM.

For `NC(=O)CCCC(N)C(=O)O` (centres unmarked) [homoglutamine], the “current elicited on application” value (ASCT2 [1]; pH 7.4) was “outward current”.

For `NCC[C@H](N)C(=O)O` [L-DAB, L-2,4-diaminobutyric acid], the “current elicited on application” value (ASCT2 [1]; [6]) was “produced an inward current, however, with smaller magnitude than that generated by L-DAP”.

With `NCCC[C@H](N)C(=O)O` [L-ornithine] the “current elicited on application” value (ASCT2 [1]; [7]) was “not significantly different from zero”.

In the case of `NCCCC[C@H](N)C(=O)O` [L-lysine], the “current elicited on application” value (ASCT2 [1]; [7]) is reported as “not significantly different from zero”.
